Measurements taken from ChEMBL document CHEMBL1140221, “Novel naphthalene-N-sulfonyl-D-glutamic acid derivatives as inhibitors of MurD, a key peptidoglycan biosynthesis enzyme” (J Med Chem, 2008).
pIC50: −log10 of the molar value.

test system: not listed separately; assay: Inhibition of Escherichia coli MurD

Q: With CCCOc1ccc2cc(S(=O)(=O)N[C@H](CCC(=O)O)C(=O)O)ccc2c1 as the compound, how does the pIC50 read?
A: 3.52

Q: With CCCCOc1ccc2cc(CN[C@H](CCC(=O)O)C(=O)O)ccc2c1 as the compound, how does the pIC50 read?
A: < 3.00

Q: With O=C(O)CC[C@@H](NS(=O)(=O)c1ccc2cc(OCCCc3ccccc3)ccc2c1)C(=O)O as the compound, how does the pIC50 read?
A: 3.88

Q: With O=C(O)CCCOc1ccc2cc(S(=O)(=O)N[C@H](CCC(=O)O)C(=O)O)ccc2c1 as the compound, how does the pIC50 read?
A: < 3.00

Q: With CCCCOc1ccc2cc(S(=O)(=O)N[C@@H](CCC(=O)O)C(=O)O)ccc2c1 as the compound, how does the pIC50 read?
A: 3.15

Q: With CCCCOc1ccc2cc(S(=O)(=O)N[C@H](CCC(=O)OC)C(=O)OC)ccc2c1 as the compound, how does the pIC50 read?
A: < 2.70

Q: With CCCCOc1ccc2cc(S(=O)(=O)N(C)[C@H](CCC(=O)O)C(=O)O)ccc2c1 as the compound, how does the pIC50 read?
A: < 3.00

Q: With O=C(O)CC[C@@H](NS(=O)(=O)c1ccc2cc(OCC(=O)O)ccc2c1)C(=O)O as the compound, how does the pIC50 read?
A: 3.20

Q: With CCCCCCOc1ccc2cc(S(=O)(=O)N[C@H](CCC(=O)O)C(=O)O)ccc2c1 as the compound, how does the pIC50 read?
A: 3.75

Q: With CCCCOc1cccc2c(S(=O)(=O)N[C@H](CCC(=O)O)C(=O)O)cccc12 as the compound, how does the pIC50 read?
A: < 3.00

Q: With CCOC(=O)COc1ccc2cc(S(=O)(=O)N[C@H](CCC(=O)O)C(=O)O)ccc2c1 as the compound, how does the pIC50 read?
A: 3.72

Q: With O=C(O)CC[C@@H](NS(=O)(=O)c1ccc2ccccc2c1)C(=O)O as the compound, how does the pIC50 read?
A: 3.09

Q: With O=C(O)CC[C@@H](NS(=O)(=O)c1ccc2cc(OC3CCCC3)ccc2c1)C(=O)O as the compound, how does the pIC50 read?
A: 3.40

Q: With CCCCOc1ccc(S(=O)(=O)N[C@H](CCC(=O)O)C(=O)O)c2ccccc12 as the compound, how does the pIC50 read?
A: < 3.00

Q: With CCCCOc1ccc2cc(S(=O)(=O)NCC(=O)O)ccc2c1 as the compound, how does the pIC50 read?
A: < 2.70

Q: With O=C(O)CC[C@@H](NS(=O)(=O)c1ccc2cc(OCc3ccccc3)ccc2c1)C(=O)O as the compound, how does the pIC50 read?
A: 3.62

Q: With CCCCOc1ccc2cc(S(=O)(=O)NCCCC(=O)O)ccc2c1 as the compound, how does the pIC50 read?
A: < 2.70

Q: With CCCCOc1ccc2ccc(S(=O)(=O)N[C@H](CCC(=O)O)C(=O)O)cc2c1 as the compound, how does the pIC50 read?
A: 3.74

Q: With CCCCOc1ccc2cc(S(=O)(=O)N[C@H](CCC(=O)O)C(=O)O)ccc2c1 as the compound, how does the pIC50 read?
A: 3.55

Q: With O=C(O)CC[C@@H](NS(=O)(=O)c1ccc(-c2ccccc2)cc1)C(=O)O as the compound, how does the pIC50 read?
A: 2.76

Q: With COc1ccc2cc(S(=O)(=O)N[C@H](CCC(=O)O)C(=O)O)ccc2c1 as the compound, how does the pIC50 read?
A: 3.23

Q: With CCCCOc1ccc2cc(C(=O)N[C@H](CCC(=O)O)C(=O)O)ccc2c1 as the compound, how does the pIC50 read?
A: < 3.00

Q: With C[C@@H](CS(=O)(=O)N[C@H](CCC(=O)O)C(=O)O)S(=O)(=O)c1ccc2ccccc2c1 as the compound, how does the pIC50 read?
A: < 2.70

Q: With COc1cc(C#N)ccc1COc1ccc2cc(S(=O)(=O)N[C@H](CCC(=O)O)C(=O)O)ccc2c1 as the compound, how does the pIC50 read?
A: 4.00

test system: Escherichia coli; assay: Inhibition of Escherichia coli MurD assessed as residual activity at 1 mM
Summary of the method: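 Radiolabel MurD assay: E. coli enzyme, 25 µM UMA plus 25 µM D-[14C]Glu, Tris-HCl pH 8.6, MgCl2, 5% DMSO, compound at 1 mM; 30 min at 37 °C, acid-quenched, reverse-phase HPLC with radioactivity detection. Activity expressed relative to an inhibitor-free assay; mean of two independent experiments.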

Q: Which Activity does the source give for O=C(O)CC[C@@H](NC(=O)C1Oc2ccccc2NC1=O)C(=O)O (stereo partly specified) here?
A: 54%

Q: With O=C(O)CC[C@@H](NC(=O)COc1ccc2ccccc2c1)C(=O)O as the compound, how does the Activity read?
A: 76%

Q: For O=C(O)CC[C@@H](NS(=O)(=O)Cc1ccccc1)C(=O)O, which Activity is on record?
A: 84%

Q: With O=C(O)CC[C@@H](NC(=O)CCc1cccc(O)c1)C(=O)O as the compound, how does the Activity read?
A: 81%

Q: For O=C(O)CC[C@@H](NS(=O)(=O)Cc1ccc(F)cc1Cl)C(=O)O, which Activity is on record?
A: 86%

Q: Which Activity does the source give for O=C(O)CC[C@@H](NC(=O)CN1C(=O)c2ccccc2C1=O)C(=O)O here?
A: 92%

Q: For O=C(O)CC[C@@H](NS(=O)(=O)c1ccc2ccccc2c1)C(=O)O, which Activity is on record?
A: 35%

Q: For O=C(O)CC[C@@H](NC(=O)/C=C/c1ccccc1)C(=O)O, which Activity is on record?
A: 91%

Q: For Cc1ccc(S(=O)(=O)N[C@H](CCC(=O)O)C(=O)O)cc1, which Activity is on record?
A: 66%

Q: Which Activity does the source give for CC(=O)Nc1ccc(S(=O)(=O)N[C@H](CCC(=O)O)C(=O)O)cc1 here?
A: 79%

Q: For O=C(O)CC[C@@H](NS(=O)(=O)c1ccc(-c2ccccc2)cc1)C(=O)O, which Activity is on record?
A: 43%

Q: With C[C@@H](CS(=O)(=O)N[C@H](CCC(=O)O)C(=O)O)S(=O)(=O)c1ccc2ccccc2c1 as the compound, how does the Activity read?
A: 75%
